Experimental data as given in ChEMBL document CHEMBL2062403, “Disulfide prodrugs of albitiazolium (T3/SAR97276): synthesis and biological activities” (J Med Chem, 2012).
pIC50: −log10 of the molar value.

Experiments:
Plasmodium falciparum = test: Antiplasmodial activity against Plasmodium falciparum assessed as inhibition of [3H]hypoxanthine incorporation after 48 hrs; format: functional, organism-based
In short: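 P. falciparum Nigerian strain blood stages, modified Desjardins microtiter test; drug contact one parasite cycle (48 h); growth read as [³H]hypoxanthine incorporation into nucleic acids; IC50 = concentration giving 50% growth inhibition.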

[1] = system: Plasmodium vinckei petteri; test: Antimalarial activity against Plasmodium vinckei petteri 279BY infected in ip dosed Swiss mouse assessed as reduction in parasitemia administered QD for 4 days measured on day 5; format: functional
In short: (§1)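 P. vinckei-infected mice, 4-day suppressive test, dosing once daily for 4 days by ip or oral route; vehicle DMSO for both routes except some compounds given in 0.9% NaCl (ip) or water (po); ED50 = dose inhibiting in vivo parasite growth by 50%.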

[2] = system: Plasmodium vinckei petteri; test: Antimalarial activity against Plasmodium vinckei petteri 279BY infected in po dosed Swiss mouse assessed as reduction in parasitemia administered QD for 4 days measured on day 5; format: functional; in short: as §1
[3] = system: Plasmodium vinckei petteri; test: Ratio of ED50 for Plasmodium vinckei petteri 279BY infected in […] dosed Swiss mouse; format: functional
Mus musculus [4] = test: Prodrug conversion in ip dosed Swiss mouse assessed as albitiazolium bromide formation administered QD for 4 days; format: ADME, organism-based; settings: in vivo, 96 h
Mus musculus [5] = test: Prodrug conversion in po dosed Swiss mouse assessed as albitiazolium bromide formation administered QD for 4 days; format: ADME, organism-based; settings: in vivo, 96 h
[6] = Aqueous solubility of the compound; format: physicochemical; settings: water

Compound: CSS/C(CCO)=C(/C)N(C=O)CCCCCCCCCCCCN(C=O)/C(C)=C(/CCO)SSC
- pIC50 (Plasmodium falciparum): 8.22
- ED50 [1]: 0.4 mg/kg
- ED50 [2]: 15 mg/kg
- Ratio ED50 [3]: 2.7
- Drug metabolism (Mus musculus [4]): Active
- Drug metabolism (Mus musculus [5]): Active

Compound: CSS/C(CCOC(=O)[C@@H](N)C(C)C)=C(/C)N(C=O)CCCCCCCCCCCCN(C=O)/C(C)=C(/CCOC(=O)[C@@H](N)C(C)C)SSC.Cl
- pIC50 (Plasmodium falciparum): 6.80
- ED50 [1]: 1 mg/kg
- ED50 [2]: 58 mg/kg
- Ratio ED50 [3]: 1.7
- Drug metabolism (Mus musculus [4]): Active

Compound: Cc1c(CCOP(=O)(O)O)sc[n+]1CCCCCCCCCCCC[n+]1csc(CCOP(=O)(O)O)c1C
- pIC50 (Plasmodium falciparum): 8.18
- ED50 [1]: 0.34 mg/kg
- ED50 [2]: 34 mg/kg
- Ratio ED50 [3]: 1

Compound: CCSS/C(CCO)=C(/C)N(C=O)CCCCCCCCCCCCN(C=O)/C(C)=C(/CCO)SSCC
- pIC50 (Plasmodium falciparum): 8.27
- ED50 [1]: 1.1 mg/kg
- ED50 [2]: 44 mg/kg
- Ratio ED50 [3]: 2.5
- Drug metabolism (Mus musculus [4]): Active

Compound: CCCSS/C(CCO)=C(/C)N(C=O)CCCCCCCCCCCCN(C=O)/C(C)=C(/CCO)SSCCC
- pIC50 (Plasmodium falciparum): 8.89
- ED50 [1]: 0.5 mg/kg
- ED50 [2]: > 54 mg/kg
- Drug metabolism (Mus musculus [4]): Active

Compound: C/C(=C(\CCO)SSCc1ccccc1)N(C=O)CCCCCCCCCCCCN(C=O)/C(C)=C(/CCO)SSCc1ccccc1
- pIC50 (Plasmodium falciparum): 7.84
- ED50 [1]: 1.3 mg/kg
- ED50 [2]: 80 mg/kg
- Ratio ED50 [3]: 1.6
- Drug metabolism (Mus musculus [4]): Active

Compound: C/C1=C(\CCO)SS/C(CCO)=C(/C)N(C=O)CCCCCCCCCCCCN1C=O
- pIC50 (Plasmodium falciparum): 7.19
- ED50 [1]: 0.9 mg/kg
- ED50 [2]: 22 mg/kg
- Drug metabolism (Mus musculus [4]): Active

Compound: C/C1=C(\CCOC(=O)[C@@H](N)C(C)C)SS/C(CCOC(=O)[C@@H](N)C(C)C)=C(/C)N(C=O)CCCCCCCCCCCCN1C=O.Cl
- pIC50 (Plasmodium falciparum): 6.23
- ED50 [1]: 1 mg/kg
- ED50 [2]: 37 mg/kg
- Ratio ED50 [3]: 4.1
- Drug metabolism (Mus musculus [4]): Active

Compound: CC(=O)OCC/C1=C(\C)N(C=O)CCCCCCCCCCCCN(C=O)/C(C)=C(/CCOC(C)=O)SS1
- pIC50 (Plasmodium falciparum): 7.62
- ED50 [1]: 1 mg/kg
- ED50 [2]: 7.3 mg/kg
- Ratio ED50 [3]: 13.7
- Drug metabolism (Mus musculus [4]): Active

Compound: CCOP(=O)(OCC)OCC/C(SSCC)=C(\C)N(C=O)CCCCCCCCCCCCN(C=O)/C(C)=C(/CCOP(=O)(OCC)OCC)SSCC
- pIC50 (Plasmodium falciparum): 7.21
- ED50 [1]: > 1 mg/kg
- ED50 [2]: > 90 mg/kg

Compound: CCSS/C(CCOP1(=O)OCc2ccccc2O1)=C(/C)N(C=O)CCCCCCCCCCCCN(C=O)/C(C)=C(/CCOP1(=O)OCc2ccccc2O1)SSCC (centres undefined)
- pIC50 (Plasmodium falciparum): 6.28
- ED50 [1]: 5 mg/kg
- ED50 [2]: > 90 mg/kg
- Drug metabolism (Mus musculus [4]): Active

Compound: CCSS/C(CCOP(=O)([O-])[O-])=C(/C)N(C=O)CCCCCCCCCCCCN(C=O)/C(C)=C(/CCOP(=O)([O-])[O-])SSCC.[Li+].[Li+].[Li+].[Li+]
- pIC50 (Plasmodium falciparum): 5.24
- ED50 [1]: 1.1 mg/kg
- ED50 [2]: 60 mg/kg
- Ratio ED50 [3]: 1.8
- Drug metabolism (Mus musculus [4]): Active

Compound: C/C(=C(\CCOP1(=O)OCc2ccccc2O1)SSCc1ccccc1)N(C=O)CCCCCCCCCCCCN(C=O)/C(C)=C(/CCOP1(=O)OCc2ccccc2O1)SSCc1ccccc1 (centres undefined)
- pIC50 (Plasmodium falciparum): 6.06
- ED50 [1]: > 5 mg/kg
- ED50 [2]: > 90 mg/kg

Compound: C/C(=C(\CCOP(=O)([O-])[O-])SSCc1ccccc1)N(C=O)CCCCCCCCCCCCN(C=O)/C(C)=C(/CCOP(=O)([O-])[O-])SSCc1ccccc1.[Li+].[Li+].[Li+].[Li+]
- pIC50 (Plasmodium falciparum): 5.36
- ED50 [1]: 3 mg/kg
- ED50 [2]: > 90 mg/kg
- Drug metabolism (Mus musculus [4]): Active

Compound: C/C1=C(\CCOC(=O)[C@@H](N)CCCCN)SS/C(CCOC(=O)[C@@H](N)CCCCN)=C(/C)N(C=O)CCCCCCCCCCCCN1C=O.Cl.Cl
- pIC50 (Plasmodium falciparum): 6.89
- ED50 [1]: 0.9 mg/kg
- ED50 [2]: 50 mg/kg
- Ratio ED50 [3]: 1.8
- solubility [6]: 27 mg/mL
- Drug metabolism (Mus musculus [4]): Active

Compound: CSS/C(CCOC(=O)[C@@H](N)CCCCN)=C(/C)N(C=O)CCCCCCCCCCCCN(C=O)/C(C)=C(/CCOC(=O)[C@@H](N)CCCCN)SSC.Cl.Cl
- pIC50 (Plasmodium falciparum): 6.92
- ED50 [1]: 1 mg/kg
- ED50 [2]: 44 mg/kg
- Ratio ED50 [3]: 2.3
- solubility [6]: 27 mg/mL
- Drug metabolism (Mus musculus [4]): Active

Compound: Cc1c(CCO)sc[n+]1CCCCCCCCCCCC[n+]1csc(CCO)c1C.[Br-].[Br-] [ALBITIAZOLIUM BROMIDE]
- ED50 [1]: 0.2 mg/kg
- ED50 [2]: 13 mg/kg
- Ratio ED50 [3]: 1.5

Compound: CCN(CC)CCCC(C)Nc1ccnc2cc(Cl)ccc12 (centres undefined) [CHLOROQUINE]
- ED50 [1]: 1.1 mg/kg
- ED50 [2]: 3.4 mg/kg
